Data as given in ChEMBL document CHEMBL5620421, “2,6-Disubstituted 7-(naphthalen-2-ylmethyl)-7H-purines as a new class of potent antitubercular agents inhibiting DprE1” (Eur J Med Chem, 2023).
In brackets after ≈: the same amount, converted by molar mass. Activity calls are given as the source filed them. The calls are words filed in the database; no cut-off is given here.

Tests used:
Mycobacterium avium [1] = test: Antitubercular activity against Mycobacterium avium CNCTC My 330/88 assessed as inhibition of bacterial growth measured after 14 days of incubation by Sulas semisynthetic medium based assay; type: functional; conditions: CNCTC My 330/88, 336 h, time 14 day
In short: (§1)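 M. avium was tested by the micromethod in Sula's semisynthetic medium. Compounds in DMSO at 1000 to 0.5 μmol/L. Incubation at 37 °C, read at 14 and 21 days. MIC is the lowest concentration giving >99% growth inhibition.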

Mycobacterium avium [2] = test: Antitubercular activity against Mycobacterium avium CNCTC My 330/88 assessed as inhibition of bacterial growth measured after 21 days of incubation by Sulas semisynthetic medium based assay; type: functional; conditions: CNCTC My 330/88, 504 h, time 21 day; in short: as §1
Mycobacterium kansasii [3] = test: Antitubercular activity against Mycobacterium kansasii CNCTC My 235/80 assessed as inhibition of bacterial growth measured after 14 days of incubation by Sulas semisynthetic medium based assay; type: functional; conditions: CNCTC My 235/80, 336 h, time 14 day
In short: (§2)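 Micromethod in Sula's semisynthetic medium. MIC is the lowest concentration inhibiting >99% of the mycobacterial population. Isoniazid was the standard.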

Mycobacterium kansasii [4] = test: Antitubercular activity against Mycobacterium kansasii CNCTC My 235/80 assessed as inhibition of bacterial growth measured after 21 days of incubation by Sulas semisynthetic medium based assay; type: functional; conditions: CNCTC My 235/80, 504 h, time 21 day; in short: as §2
[5] = test system: Mycobacterium tuberculosis; test: Antimycobacterial activity against MDR clinical isolate Mycobacterium tuberculosis PRAHA 131 assessed as inhibition of mycobacterial growth measured after 14 to 21 days of incubation by Sulas semisynthetic medium based assay; type: functional; conditions: time 14-21 day
In short: (§3)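 Clinical MDR/XDR M. tuberculosis isolates were tested by the Sula's semisynthetic medium micromethod. Compounds in DMSO at 1000 to 0.5 μmol/L, in twofold-type steps. Incubation at 37 °C, read at 14 and 21 days. MIC99 is the lowest concentration inhibiting >99% of growth. Drug resistance or susceptibility of each isolate is to amikacin, clofazimine, gentamicin, ofloxacin, streptomycin and the others listed.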

[6] = test system: Mycobacterium tuberculosis; test: Antimycobacterial activity against XDR clinical isolate Mycobacterium tuberculosis PRAHA 131 assessed as inhibition of mycobacterial growth measured after 14 to 21 days of incubation by Sulas semisynthetic medium based assay; type: functional; conditions: time 14-21 day; in short: as §3
[7] = test system: Mycobacterium tuberculosis; test: Antimycobacterial activity against MDR clinical isolate Mycobacterium tuberculosis 8666/2010 assessed as inhibition of mycobacterial growth measured after 14 to 21 days of incubation by Sulas semisynthetic medium based assay; type: functional; conditions: time 14-21 day; in short: as §3
[8] = test system: Mycobacterium tuberculosis; test: Antimycobacterial activity against XDR clinical isolate Mycobacterium tuberculosis 8666/2010 assessed as inhibition of mycobacterial growth measured after 14 to 21 days of incubation by Sulas semisynthetic medium based assay; type: functional; conditions: time 14-21 day; in short: as §3
HepG2 [9] = test: Cytotoxicity against human HepG2 cells assessed as cell viability at 50 uM incubated for 72 hrs by MTT spectrophotometric analysis relative to control; type: functional; conditions: read-out: Activity
In short: (§4)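 HepG2 or rat H9c2 cells in DMEM with FBS, seeded at 10,000 cells/well. Treated 24 h later for 72 h, with 0.1% DMSO vehicle and 1% Triton X-100 as controls. MTT added (3 mg/mL solution) for 2 h at 37 °C, then cells lysed in isopropanol/0.1 M HCl/5% Triton X-100. Read at 570 nm minus 690 nm. Viability expressed as % of vehicle; IC50 derived where reached. At least four independent experiments.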

HepG2 [10] = test: Cytotoxicity against human HepG2 cells assessed as cell viability incubated for 72 hrs by MTT spectrophotometric analysis; type: functional, cell-based; conditions: HepG2, 72 h; in short: as §4
H9c2 = test: Cytotoxicity against rat H9c2 cells assessed as cell viability incubated for 72 hrs by MTT spectrophotometric analysis; type: functional, cell-based; conditions: H9c2, 72 h; in short: as §4
[11] = Half life in human liver microsomes at 3 uM incubated for 5 to 45 min in presence of NADPH by LC-MS analysis; type: ADME, Microsome; conditions: time 5-45 min
[12] = Stability in human plasma assessed as compound remaining at 1 uM incubated for 15 to 120 mins by LC-MS analysis; type: ADME, cell-free; conditions: time 15-120 min, read-out: Stability
In short: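 Stopped with acetonitrile containing internal standard and centrifuged at 12,000 rpm for 5 min at 4 °C. Supernatant analysed by LC-MS in positive mode. % remaining taken from compound/IS peak-area ratios at 120 versus 0 min.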

Klebsiella pneumoniae [13] = test: Antibacterial activity against ESBL positive Klebsiella pneumoniae C1914 assessed as inhibition of bacterial growth incubated for 24 to 48 hrs by microdilution broth method; type: functional, organism-based; conditions: time 24-48 hrs
In short: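 Clinical isolates kept at –70 °C and subcultured twice on Mueller-Hinton agar, using the second subculture. Broth microdilution in Mueller-Hinton broth at pH 7.4 with two-fold serial compound dilutions and DMSO ≤1% final. Inoculum was 10 μL of a 1.5 × 10⁸ CFU/mL suspension. Incubated at 36 °C ± 1 °C and read at 24 h and 48 h. MIC taken as 95% growth inhibition.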

Staphylococcus aureus = test: Antibacterial activity against methicilin-resistant Staphylococcus aureus C1923 assessed as inhibition of bacterial growth at 125 uM incubated for 24 to 48 hrs by microdilution broth method; type: functional, organism-based; conditions: time 24-48 hrs
[14] = test system: Staphylococcus epidermidis; test: Antibacterial activity against Staphylococcus epidermidis C1936 assessed as inhibition of bacterial growth at 125 uM incubated for 24 to 48 hrs by microdilution broth method; type: functional, organism-based; conditions: time 24-48 hrs
Enterococcus faecium = test: Antibacterial activity against vancomycin-resistant Enterococcus faecium assessed as inhibition of bacterial growth at 125 uM incubated for 24 to 48 hrs by microdilution broth method; type: functional, organism-based; conditions: time 24-48 hrs
Escherichia coli = test: Antibacterial activity against Escherichia coli A1235 assessed as inhibition of bacterial growth at 125 uM incubated for 24 to 48 hrs by microdilution broth method; type: functional, organism-based; conditions: time 24-48 hrs
Klebsiella pneumoniae [15] = test: Antibacterial activity against ESBL negative Klebsiella pneumoniae C1950 assessed as inhibition of bacterial growth at 125 uM incubated for 24 to 48 hrs by microdilution broth method; type: functional, organism-based; conditions: time 24-48 hrs
Klebsiella pneumoniae [16] = test: Antibacterial activity against ESBL positive Klebsiella pneumoniae C1914 assessed as inhibition of bacterial growth at 125 uM incubated for 24 to 48 hrs by microdilution broth method; type: functional, organism-based; conditions: time 24-48 hrs
Mycobacterium kansasii [17] = test: Antitubercular activity against Mycobacterium kansasii CNCTC My 235/80 assessed as inhibition of bacterial growth measured after 7 days of incubation by Sulas semisynthetic medium based assay; type: functional; conditions: CNCTC My 235/80, 168 h, time 7 day; in short: as §2
[18] = test system: Mycobacterium tuberculosis; test: Antimycobacterial activity against MDR clinical isolate Mycobacterium tuberculosis PRAHA 1 assessed as inhibition of mycobacterial growth measured after 14 to 21 days of incubation by Sulas semisynthetic medium based assay; type: functional; conditions: time 14-21 day; in short: as §3
[19] = test system: Mycobacterium tuberculosis; test: Antimycobacterial activity against MDR clinical isolate Mycobacterium tuberculosis PRAHA 4 assessed as inhibition of mycobacterial growth measured after 14 to 21 days of incubation by Sulas semisynthetic medium based assay; type: functional; conditions: time 14-21 day; in short: as §3
[20] = test system: Mycobacterium tuberculosis; test: Antimycobacterial activity against XDR clinical isolate Mycobacterium tuberculosis PRAHA 4 assessed as inhibition of mycobacterial growth measured after 14 to 21 days of incubation by Sulas semisynthetic medium based assay; type: functional; conditions: time 14-21 day; in short: as §3
[21] = test system: Mycobacterium tuberculosis; test: Antimycobacterial activity against XDR clinical isolate Mycobacterium tuberculosis 234/2005 assessed as inhibition of mycobacterial growth measured after 14 to 21 days of incubation by Sulas semisynthetic medium based assay; type: functional; conditions: time 14-21 day; in short: as §3

| Structure (SMILES) | MIC99 (Mycobacterium avium [1]) | MIC99 (Mycobacterium avium [2]) | MIC99 (Mycobacterium kansasii [3]) | MIC99 (Mycobacterium kansasii [4]) | MIC99 [5] | MIC99 [6] | MIC99 [7] | MIC99 [8] | viability at 50 µM (HepG2 [9]) | IC50 (HepG2 [10]) | IC50 (H9c2) | half-life at 3 µM [11] | remaining at 1 µM [12] | Activity (Klebsiella pneumoniae [13]) | Activity (Staphylococcus aureus) | MIC99 (Mycobacterium kansasii [17]) | MIC99 [18] | MIC99 [19] | MIC99 [20] | MIC99 [21] | further results |
| --- | --- | --- | --- | --- | --- | --- | --- | --- | --- | --- | --- | --- | --- | --- | --- | --- | --- | --- | --- | --- | --- |
| Nc1nc(N2CCOCC2)nc2ncn(Cc3ccc4ccccc4c3)c12 | > 500 µM | > 500 µM | 16 µM (≈ 5.77 µg/mL) | 16 µM (≈ 5.77 µg/mL) | 2 µM (≈ 0.721 µg/mL) | 4 µM (≈ 1.44 µg/mL) | 2 µM (≈ 0.721 µg/mL) | 4 µM (≈ 1.44 µg/mL) | 77% | > 50 µM | > 50 µM | 82.5 min | 103% | inactive | inactive | – | – | – | – | – | Activity [14]: inactive; Activity (Enterococcus faecium): inactive; Activity (Escherichia coli): inactive; Activity (Klebsiella pneumoniae [15]): inactive; Activity (Klebsiella pneumoniae [16]): inactive |
| O=c1[nH]c(N2CCCCC2)nc2ncn(Cc3ccc4ccccc4c3)c12 | > 500 µM | > 500 µM | > 500 µM | > 500 µM | 8 µM (≈ 2.88 µg/mL) | 16 µM (≈ 5.75 µg/mL) | 8 µM (≈ 2.88 µg/mL) | 8 µM (≈ 2.88 µg/mL) | 42.2% | 54.8 µM | > 50 µM | 17.8 min | 96.7% | inactive | – | > 500 µM | 16 µM (≈ 5.75 µg/mL) | 8 µM (≈ 2.88 µg/mL) | 16 µM (≈ 5.75 µg/mL) | 16 µM (≈ 5.75 µg/mL) | – |
| O=c1[nH]c(N2CCSCC2)nc2ncn(Cc3ccc4ccccc4c3)c12 | > 500 µM | > 500 µM | 64 µM (≈ 24.2 µg/mL) | 125 µM (≈ 47.2 µg/mL) | 8 µM (≈ 3.02 µg/mL) | 16 µM (≈ 6.04 µg/mL) | 8 µM (≈ 3.02 µg/mL) | 8 µM (≈ 3.02 µg/mL) | 72.9% | > 50 µM | > 50 µM | 10.9 min | 98.2% | inactive | – | 32 µM (≈ 12.1 µg/mL) | 16 µM (≈ 6.04 µg/mL) | 8 µM (≈ 3.02 µg/mL) | 16 µM (≈ 6.04 µg/mL) | 16 µM (≈ 6.04 µg/mL) | – |
| O=c1[nH]c(N2CCOCC2)nc2ncn(Cc3ccc4ccccc4c3)c12 | > 500 µM | > 500 µM | 64 µM (≈ 23.1 µg/mL) | 125 µM (≈ 45.2 µg/mL) | 32 µM (≈ 11.6 µg/mL) | 32 µM (≈ 11.6 µg/mL) | 32 µM (≈ 11.6 µg/mL) | 64 µM (≈ 23.1 µg/mL) | 60.5% | 59 µM | > 50 µM | 110 min | 96.6% | inactive | – | 32 µM (≈ 11.6 µg/mL) | 32 µM (≈ 11.6 µg/mL) | 16 µM (≈ 5.78 µg/mL) | 32 µM (≈ 11.6 µg/mL) | 32 µM (≈ 11.6 µg/mL) | – |
| CCOc1nc(N2CCOCC2)nc2ncn(Cc3ccc4ccccc4c3)c12 | > 500 µM | > 500 µM | 16 µM (≈ 6.23 µg/mL) | 16 µM (≈ 6.23 µg/mL) | 2 µM (≈ 0.779 µg/mL) | 4 µM (≈ 1.56 µg/mL) | 2 µM (≈ 0.779 µg/mL) | 2 µM (≈ 0.779 µg/mL) | 23.5% | 33.1 µM | > 50 µM | 56.8 min | 99.6% | inactive | inactive | 8 µM (≈ 3.12 µg/mL) | – | – | – | – | Activity [14]: inactive; Activity (Enterococcus faecium): inactive; Activity (Escherichia coli): inactive; Activity (Klebsiella pneumoniae [15]): inactive; Activity (Klebsiella pneumoniae [16]): inactive |
